{"source": "paper PMC12272722", "about": "(RSC Medicinal Chemistry, 2025)", "key": {"[1]": {"tested_on": "Trichophyton rubrum LM 237", "test": "MIC99 by broth microdilution", "assay_type": "cell-based", "conditions": "LM237, 168 h, read-out: MIC99 T. rubrum", "procedure,_shortened": "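T. rubrum was cultured on Sabouraud dextrose agar at 27 °C for one week. Actively growing mycelium was collected into sterile distilled water with broken coverslips as inoculum. Test compound in 5% aqueous DMSO was diluted twofold serially in SDA over 2.0 × 10−1 to 2.4 × 10−5 mg mL−1. Plates were held at 30 °C and scored visually after 7 days. Run in triplicate with solvent blanks; amphotericin B and fluconazole as references.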"}, "[2]": {"test": "Water thermodynamic solubility by HPLC", "assay_type": "physicochemical", "conditions": "ultrapure water, 25 °C, thermodynamic from solid"}, "[3]": {"conditions": "literature value; cited from earlier work"}}, "data": [{"compound": "COC(=O)[C@H](CO)NC(C)=C1C(=O)C=C2Oc3c(C(C)=O)c(O)c(C)c(O)c3[C@@]2(C)C1=O", "note": "[(9bR,15S)-1, Methyl (1-((R)-6-acetyl-7,9-dihydroxy-8,9b-dimethyl-1,3-dioxo-3,9b-dihydrodibenzo[b,d]furan-2(1H)-ylidene)ethyl)-L-serinate]", "values": [{"measurement": "MIC99", "setting": "[1]", "value": 450, "unit": "µM"}, {"measurement": "solubility at 24 h", "setting": "[2]", "value": "150 to 4700", "unit": "µM"}]}, {"compound": "usnic acid [UA]", "values": [{"measurement": "Aqueous solubility at 25 °C", "setting": "[3]", "value": "<0.3 (lit.)[60] mM"}]}, {"compound": "CC(=O)c1c(O)c(C)c(O)c2c1OC1=CC(=O)C(=C(C)N[C@@H](CCCNC(=N)N)C(=O)O)C(=O)[C@@]12C", "note": "[(9bR,15S)-2, (1-((R)-6-Acetyl-7,9-dihydroxy-8,9b-dimethyl-1,3-dioxo-3,9b-dihydrodibenzo[b,d]furan-2(1H)-ylidene)ethyl)-L-arginine]", "values": [{"measurement": "MIC99", "setting": "[1]", "value": 400, "unit": "µM"}]}, {"compound": "CC(=O)c1c(O)c(C)c(O)c2c1OC1=CC(=O)C(=C(C)N[C@@H](CCCNC(=N)N)C(=O)O)C(=O)[C@]12C", "note": "[(9bS,15S)-2, (1-((S)-6-Acetyl-7,9-dihydroxy-8,9b-dimethyl-1,3-dioxo-3,9b-dihydrodibenzo[b,d]furan-2(1H)-ylidene)ethyl)-L-arginine]", "values": [{"measurement": "MIC99", "setting": "[1]", "value": 100, "unit": "µM"}]}, {"compound": "COC(=O)[C@H](CO)NC(C)=C1C(=O)C=C2Oc3c(C(C)=O)c(O)c(C)c(O)c3[C@]2(C)C1=O", "note": "[(9bS,15S)-1, Methyl (1-((S)-6-acetyl-7,9-dihydroxy-8,9b-dimethyl-1,3-dioxo-3,9b-dihydrodibenzo[b,d]-furan-2(1H)-ylidene)ethyl)-L-serinate]", "values": [{"measurement": "MIC99", "setting": "[1]", "value": 28, "unit": "µM"}, {"measurement": "solubility at 24 h", "setting": "[2]", "value": 150, "unit": "µM"}]}, {"compound": "OC(Cn1cncn1)(Cn1cncn1)c1ccc(F)cc1F", "note": "[FCZ, fluconazole, reference compound]", "values": [{"measurement": "MIC99", "setting": "[1]", "value": "> 200", "unit": "µM"}]}, {"compound": "C[C@@H]1[C@H](O)[C@@H](C)/C=C/C=C/C=C/C=C/C=C/C=C/C=C/[C@H](O[C@@H]2O[C@H](C)[C@@H](O)[C@H](N)[C@@H]2O)C[C@@H]2O[C@](O)(C[C@@H](O)C[C@@H](O)[C@H](O)CC[C@@H](O)C[C@@H](O)CC(=O)O[C@H]1C)C[C@H](O)[C@H]2C(=O)O", "note": "[AmB, amphotericin B, reference compound]", "values": [{"measurement": "MIC99", "setting": "[1]", "value": "> 400", "unit": "µM"}]}]}
